The results in this text go back to PubChem BioAssay.

One may read the viability as a read-out of living cells in per cent, often relative to untreated cells. For orientation: inhibition means the change of the read-out against control, counted positive when it falls.

Each structure is given as a SMILES string. Values without a mark were called inactive. Inconclusive results are not listed. Calls of active or inactive are those of the source.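 The calls were made as follows, unless noted: active = inhibition over a set limit, the all-compound mean plus 3 SD, in both replicate runs; inconclusive = over that limit in just one replicate run; inactive = at or under that limit in both runs.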

Experiment [1] is described as follows: OD615 S. cerevisiae growth inhibition, permissive medium, pilot counter-assay, permissive growth control for S. cerevisiae lifespan shortening project (AID 705;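 active = growth inhibition above 25% in both replicates, a cutoff set 3 SD above the mean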). As to conditions: OD615, 24 h, at 10 µM, hits give high values. A digest of the protocol:
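Timing: 24 h exposure, 30 °C / Material: Saccharomyces cerevisiae strain carrying genetically modified DeaD replicative-lifespan system / Signal: OD at 615 nm / Compound: 10 µM single dose, 0.25% DMSO / Medium: SC raffinose/galactose permissive medium / Evaluation: reduction in yeast growth (OD615)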

Experiment [2] in a line: Restrictive medium S. cerevisiae growth inhibition, OD615, pilot screen of yeast lifespan reduction project, restrictive growth control (AID 706;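 active = growth inhibition above a set limit, 3 SD over mean compound inhibition, in both replicates, cut at about 43% in these data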;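 also: modified DeaD lifespan yeast strain shifted to restrictive glucose medium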). The note with it: OD615, 48 h, at 10 µM, hits give high values. A digest of the protocol: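 System: Engineered S. cerevisiae DeaD strain | Detection: OD615 | Buffer or medium: CSMM-D glucose medium | Doses: 10 µM compound, 0.25% DMSO | Timing: 4 h pre-growth plus 48 h compound exposure, 30 °C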

Experiment [3] is described as follows: viability gain of MRP-1-high H69AR cells under doxorubicin, pilot screen, MRP-1 activator project, CellTiter-Glo, duplicate (AID 807;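 active = viability increase at or above a cutoff of the median across tested compounds plus 3 SD, cut at about 8.5% in these data, passing the limit was not always enough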;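 also: compound pretreatment 18-22 h then 72 h combined with doxorubicin; 0% = doxorubicin alone and 100% = vehicle without doxorubicin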). The note with it: H69AR viability with doxorubicin, CellTiter-Glo luminescence; at 10 µM; hits give high values. (In general: In ATP-based viability assays light output follows the ATP content of the culture.)
A short description of experiment [4]: growth suppression of beta-catenin knockout HCT116, pilot screen, human colon tumor cells (AID 823;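 active = cell viability at or below a set limit in both duplicate runs, the limit being the all-compound median minus 4 SD, cut at about 23% in these data, passing the limit was not always enough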;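 also: 0% = wells killed by 20 µM Hyamine and 100% = untreated DMSO cell wells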). As to conditions: CellTiter-Glo, 60 h, at 10 µM, hits give low values.
Experiment [5] can be described thus: growth suppression of PTEN-deleted HCT116, pilot screen, cell-based, HCT116 clonal line, CellTiter-Glo (AID 824;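 active = viability at or below 27.92% in each of two runs, the all-compound median minus 4 SD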;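 also: 0% = 20 µM Hyamine control and 100% = vehicle cell control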). The note with it: 60 h, at 10 µM, hits give low values.
The nature of experiment [6]: inhibitors of the yeast RAM network, pilot screen, dse1pr::URA3 reporter, 5-FOA selection (AID 869).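 Also: 0% = DMSO wells with no growth and 100% = 10 µM 1-NA-PP1 with full growth; RAM network block rescues cells from 5-FOA so hits raise OD615 growth.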 The note with it: S. cerevisiae dse1pr::URA3 5-FOA growth, OD615, 2 d; at 10 µM; hits give high values; strain carries analog-sensitive mutant Cbk1 kinase.
A short description of experiment [7]: RAM signaling pathway blockade in yeast – S. cerevisiae, Pdr1DBD-CYC8 efflux-inhibited sensitized strain, primary screen (AID 1298;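 active = RAM network inhibition above 8.4% in each of two replicates, 3 SD over the compound average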;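 also: 0% = DMSO untreated cells without growth and 100% = 10 µM 1-NA-PP1 full growth; higher means more yeast growth rescued from 5-FOA killing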). As to conditions: S. cerevisiae cbk1-as DSE1-URA3 strain, 5-FOA growth OD615, 2 d; at 50 µM; hits give high values.

In the case of `COc1cccc(-c2nc(CS(=O)CC(=O)NC3CC3)c(C)o2)c1` (stereo unspecified), the results for the growth inhibition in experiment [1] and in experiment [2] were 1.62% and 14.2%, respectively. Moreover, in experiment [3], the viability increase was -2.91%. Moreover, the viability in experiment [4] and in experiment [5] was 101% throughout. For the same molecule, the inhibition in experiment [6] is 0.52%. Besides, in experiment [7], the RAM network inhibition was 0.14%.
As to `O=C(O)C1C2C=CC3(CN(Cc4ccco4)C(=O)C13)O2` (stereo unspecified), the results for the growth inhibition in experiment [1] and in experiment [2] were -11.7% and 4.86%, respectively. Moreover, the viability increase in experiment [3] is -0.96%. Further, the viability in experiment [4] was 112%; in experiment [5], 95.6%. In addition, in experiment [6], the inhibition is 0.815%. For the same molecule, the RAM network inhibition in experiment [7] was -0.52%.
Regarding `Oc1c(C(c2cccs2)N2CCN(c3ccccc3)CC2)sc2ncnn12` (stereo unspecified), the growth inhibition in experiment [1] is -13.2%; in experiment [2] it was -5.4%. Further, the viability increase in experiment [3] is 12.3% (active). For the same molecule, the viability is 90.9% in experiment [4] and 89.5% in experiment [5]. Besides, in experiment [6], the inhibition was 1.53%. In addition, the RAM network inhibition in experiment [7] is 1.45%.
Regarding `O=C(NCCN1C(=O)C2C3C=CC(C3)C2C1=O)Nc1cccnc1` (stereo unspecified), the figures for the growth inhibition in experiment [1] and in experiment [2] were -0.65% and -7.67%, respectively. Also, in experiment [3], the viability increase was -1.57%. Besides, the viability in experiment [4] is 96.7%; in experiment [5], 99.7%. The inhibition in experiment [6] was 0.445%. Besides, the RAM network inhibition in experiment [7] is 1.17%.
On to `CCN(CC)c1cc(C)c2cc(NC(=O)CNC(C)=O)ccc2n1`, for which the growth inhibition was -10.4% in experiment [1] and -8.29% in experiment [2]. For the same molecule, the viability increase in experiment [3] was -2.37%. In addition, the viability in experiment [4] is 90%; in experiment [5], 91.1%. In experiment [6], the inhibition is 1.11%. For the same molecule, the RAM network inhibition in experiment [7] was 2.59%.
As for `CCN(CC)S(=O)(=O)c1ccc2c3c(cccc13)C(=O)N2`, the results for the growth inhibition in experiment [1] and in experiment [2] were -12.1% and -11.4%, respectively. For the same molecule, in experiment [3], the viability increase was -4.61%. In addition, the viability in experiment [4] is 97.1%; in experiment [5], 96.8%. Moreover, the inhibition in experiment [6] was 2.06%. The RAM network inhibition in experiment [7] is 4.63%.
`CC1(C)CC(=O)N(c2ccccc2)C1(C)O` (stereo unspecified): the values for the growth inhibition in experiment [1] and in experiment [2] were -8.08% and -4.3%, respectively. In addition, the viability increase in experiment [3] is 0.17%. The values for the viability in experiment [4] and in experiment [5] were 93.7% and 104%, respectively. Also, the inhibition in experiment [6] was 0.395%. Further, the RAM network inhibition in experiment [7] is 1.53%.
As for `COc1ccc(-c2noc(-c3cccc(OC)c3OC)n2)cc1OC`, the growth inhibition in experiment [1] was -8.92%; in experiment [2] it was -10.4%. In addition, in experiment [3], the viability increase was -1.07%. The viability in experiment [4] is 102%; in experiment [5] it was 94.3%. Moreover, the inhibition in experiment [6] is 2.87%. In addition, the RAM network inhibition in experiment [7] was 2.97%.
As for `O=C(c1cccc(C(=O)N2CCN(c3ccccc3F)CC2)c1)N1CCN(c2ccccc2F)CC1`, the growth inhibition is -6.5% in experiment [1] and -6.43% in experiment [2]. In experiment [3], the viability increase is -2.61%. For the same molecule, the viability was 56.8% in experiment [4] and 54.9% in experiment [5]. The inhibition in experiment [6] is 3.28%. Also, the RAM network inhibition in experiment [7] is 4.24%.
Take `CCc1ccc(C2CC(c3ccc(F)cc3)Nc3nc(N)nn32)cc1` (stereo unspecified): the growth inhibition in experiment [1] was -4.34%; in experiment [2], 9.52%. In addition, in experiment [3], the viability increase is -0.06%. For the same molecule, the viability was 103% in experiment [4] and 95.4% in experiment [5]. For the same molecule, the inhibition in experiment [6] was -0.41%. Moreover, the RAM network inhibition in experiment [7] was 7.69%.
`CSC1=NCCN1C(=O)c1ccc(S(=O)(=O)N2CCOCC2)cc1`: the growth inhibition in experiment [1] was 3.77%; in experiment [2], 10.2%. In addition, the viability increase in experiment [3] was -1.31%. Also, the results for the viability in experiment [4] and in experiment [5] were 102% and 94.1%, respectively. Also, the inhibition in experiment [6] is 0.62%. The RAM network inhibition in experiment [7] was 3.04%.
For the molecule `COc1ccc(CN2CCN(c3ncccn3)CC2)c(OC)c1`, the growth inhibition in experiment [1] is -0.81%; in experiment [2], 3.13%. Also, the viability increase in experiment [3] is -1.8%. Moreover, the viability in experiment [4] was 94.5%; in experiment [5] it was 89.3%. Besides, the inhibition in experiment [6] is 1.24%. Also, the RAM network inhibition in experiment [7] was 6.9%.
For `CCOc1ccc(N(CC(=O)NCc2ccccc2)S(C)(=O)=O)cc1`, the growth inhibition in experiment [1] is -0.02%; in experiment [2], -4.28%. Also, the viability increase in experiment [3] was -1.14%. Besides, the viability in experiment [4] was 103%; in experiment [5] it was 101%. In experiment [6], the inhibition was 0.535%. Further, the RAM network inhibition in experiment [7] was -0.46%.
Take `Fc1ccc(C2CC(c3ccccc3)Nc3ncnn32)cc1` (stereo unspecified): the growth inhibition in experiment [1] is -10.3%; in experiment [2], -3.12%. Further, the viability increase in experiment [3] was -0.63%. For the same molecule, the viability in experiment [4] is 93.5%; in experiment [5], 98.1%. Moreover, in experiment [6], the inhibition is 1.04%. Also, the RAM network inhibition in experiment [7] is 1.19%.
On to `CC(C)OC(=O)C1C2C=CC3(CN(C(C)c4ccc(Br)cc4)C(=O)C13)O2` (stereo unspecified), for which the growth inhibition in experiment [1] and in experiment [2] was -19.3% in each case. In addition, in experiment [3], the viability increase was -2.07%. Besides, the viability is 96.8% in experiment [4] and 94.1% in experiment [5]. Also, in experiment [6], the inhibition was 0.395%. Moreover, the RAM network inhibition in experiment [7] was 6.84%.
For `COC(=O)NCC(c1cccnc1)N1CCN(c2ccccc2)CC1` (stereo unspecified), the values for the growth inhibition in experiment [1] and in experiment [2] were -3.09% and -0.34%, respectively. The viability increase in experiment [3] is 0.41%. Also, the viability is 91.3% in experiment [4] and 96.8% in experiment [5]. For the same molecule, the inhibition in experiment [6] was 0.355%. Further, in experiment [7], the RAM network inhibition was -1.35%.
On to `COc1ccc(C2N3CC4(C)CN2CC(C)(C3)C4)cc1OC` (stereo unspecified), for which the growth inhibition in experiment [1] is -3.73%; in experiment [2], -17.4%. Further, in experiment [3], the viability increase is -0.73%. Moreover, the viability in experiment [4] was 105%; in experiment [5], 101%. In addition, in experiment [6], the inhibition was 1.08%. For the same molecule, in experiment [7], the RAM network inhibition was 0.83%.
As to `COc1ccc(C2C=C(c3ccc(C)c(C)c3)Nc3ncnn32)c(OC)c1OC` (stereo unspecified), the growth inhibition was -5.12% in experiment [1] and 11.7% in experiment [2]. For the same molecule, the viability increase in experiment [3] is -4.29%. The viability in experiment [4] was 40.4%; in experiment [5] it was 34.3%. Moreover, in experiment [6], the inhibition is 0.775%. Also, the RAM network inhibition in experiment [7] was -1.46%.
